Measurements: ChEMBL document CHEMBL1141063, “Ligands with dual vitamin D3-agonistic and androgen-antagonistic activities” (Bioorg Med Chem Lett, 2005)

Key:
[1] = target: T1, Vitamin D3 receptor (Homo sapiens) (UniProt P11473); assay: Vitamin D3 agonistic activity as effective dose for HL-60 monocytic cell differentiation; format: functional, cell-based
T1 sequence (whole entry): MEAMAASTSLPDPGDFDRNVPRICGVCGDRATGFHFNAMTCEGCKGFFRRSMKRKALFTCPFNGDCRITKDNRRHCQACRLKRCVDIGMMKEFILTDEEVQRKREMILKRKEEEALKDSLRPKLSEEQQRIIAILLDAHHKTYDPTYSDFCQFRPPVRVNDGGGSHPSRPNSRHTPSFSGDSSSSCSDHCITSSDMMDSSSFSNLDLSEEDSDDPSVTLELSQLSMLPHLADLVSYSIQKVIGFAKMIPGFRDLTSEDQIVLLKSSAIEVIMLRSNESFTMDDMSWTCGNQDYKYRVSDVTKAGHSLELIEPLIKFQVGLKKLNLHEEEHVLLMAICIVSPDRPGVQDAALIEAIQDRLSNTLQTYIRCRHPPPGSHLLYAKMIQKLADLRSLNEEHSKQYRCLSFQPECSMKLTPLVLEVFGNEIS
How it was run: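 HL-60 cells held in RPMI 1640 with or without test compound for three days. Cells were then mixed 1:1 (v/v) with PBS containing 0.2% NBT and 20 nM TPA and kept 20 min at 37 °C. NBT-positive cells were counted among 200–300 cells to give the ED50. Differentiation was also checked by Wright–Giemsa morphology.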

Androgen receptor = target: T2, Androgen receptor (Homo sapiens, UniProt P10275); assay: Binding affinity to androgen receptor by incubation with GST-hARLBD and [3H]testosterone
T2 sequence (P10275 whole entry): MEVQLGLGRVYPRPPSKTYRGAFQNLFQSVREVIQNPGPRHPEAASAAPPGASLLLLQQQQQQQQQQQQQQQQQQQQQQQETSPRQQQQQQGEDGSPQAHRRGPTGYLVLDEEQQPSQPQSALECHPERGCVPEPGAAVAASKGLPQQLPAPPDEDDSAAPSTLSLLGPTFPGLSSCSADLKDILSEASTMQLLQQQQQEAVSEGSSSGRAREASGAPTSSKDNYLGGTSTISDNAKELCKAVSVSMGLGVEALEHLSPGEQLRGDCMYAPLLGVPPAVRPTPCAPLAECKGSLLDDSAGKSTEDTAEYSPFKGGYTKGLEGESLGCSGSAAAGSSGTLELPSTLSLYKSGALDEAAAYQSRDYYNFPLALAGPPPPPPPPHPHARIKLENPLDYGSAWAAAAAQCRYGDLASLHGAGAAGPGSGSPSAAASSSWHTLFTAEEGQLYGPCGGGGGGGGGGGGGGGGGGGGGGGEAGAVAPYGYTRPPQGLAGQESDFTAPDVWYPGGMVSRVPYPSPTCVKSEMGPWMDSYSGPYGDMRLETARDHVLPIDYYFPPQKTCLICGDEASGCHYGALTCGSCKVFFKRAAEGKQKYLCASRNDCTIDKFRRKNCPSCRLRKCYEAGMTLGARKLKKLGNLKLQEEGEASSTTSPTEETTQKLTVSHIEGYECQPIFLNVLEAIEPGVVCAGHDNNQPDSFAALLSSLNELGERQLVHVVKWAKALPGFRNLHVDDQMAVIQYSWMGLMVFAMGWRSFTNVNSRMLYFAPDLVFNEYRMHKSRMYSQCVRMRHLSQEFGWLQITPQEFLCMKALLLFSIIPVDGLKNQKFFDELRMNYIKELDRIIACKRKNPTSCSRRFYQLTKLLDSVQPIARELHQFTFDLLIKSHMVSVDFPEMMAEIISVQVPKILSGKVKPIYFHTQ

[2] = Activity ratio of effective dose against vitamin D3 and inhibitory activity against androgen antagonistic activity; format: functional
How it was run: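 Ratio of ED50 for HL-60 differentiation to IC50 for SC-3 growth inhibition. HL-60: cells in RPMI 1640 with or without compound for three days, then NBT 0.2% plus TPA 20 nM in PBS (1:1) for 20 min at 37 °C; NBT-positive cells counted among 200–300. SC-3: cells in MEM, 10% FBS, 10 nM testosterone with or without compound, three days, 37 °C, 5% CO2.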

| SMILES | ED50 [1] | Ki (Androgen receptor) | Ratio [2] |
| --- | --- | --- | --- |
| CCC(CC)(c1ccc(NCCC(C)(C)O)c(C)c1)c1ccc(OCC(=O)C(C)(C)C)c(C)c1 | 0.37 µM | 2.9 µM | 0.45 |
| CCC(CC)(c1ccc(NCC(=O)C(C)(C)C)c(C)c1)c1ccc(NCC(=O)C(C)(C)C)c(C)c1 | 0.45 µM | – | 0.45 |
| CCC(CC)(c1ccc(NCC(O)CO)c(C)c1)c1ccc(OCC(O)C(C)(C)C)c(C)c1 (centres undefined) | 0.052 µM | 1.51 µM | 5.78 |
| CCC(CC)(c1ccc(O)c(C)c1)c1ccc(NCC(=O)C(C)(C)C)c(C)c1 | 1.5 µM | – | 0.43 |
| CCC(CC)(c1ccc(NCC(O)CO)c(C)c1)c1ccc(OCC(=O)C(C)(C)C)c(C)c1 (centres undefined) | 0.11 µM | 1.17 µM | 14.5 |
| CCC(CC)(c1ccc(OCC(O)CO)c(C)c1)c1ccc(OCC(O)C(C)(C)C)c(C)c1 (centres undefined) | 0.044 µM | – | 2.31 |
| CCC(CC)(c1ccc(NCC(O)C(C)(C)C)c(C)c1)c1ccc(NCC(O)C(C)(C)C)c(C)c1 (centres undefined) | 1.2 µM | – | 1.2 |
| CCC(CC)(c1ccc(NCCC(C)(C)O)c(C)c1)c1ccc(NCCC(C)(C)O)c(C)c1 | 0.9 µM | 3.38 µM | 0.13 |
| CCC(CC)(c1ccc(OCC(=O)C(C)(C)C)c(C)c1)c1ccc(OCC(=O)C(C)(C)C)c(C)c1 | 0.41 µM | – | 0.22 |
| CCC(CC)(c1ccc(NCC(=O)C(C)(C)C)c(C)c1)c1ccc(OCC(=O)C(C)(C)C)c(C)c1 | 0.45 µM | – | 0.38 |
